# According to ChEMBL document CHEMBL1126079, “Synthesis, configuration, and calcium modulatory properties of enantiomerically pure 5-oxo-1,4,5,6,7,8-hexahydroquinoline-3-carboxylates” (J Med Chem, 1992):
# Legend:
# Cavia porcellus [1] = species on record: Cavia porcellus; test: Maximum inhibition of KCl-stimulated contraction of aortic strips of guinea pig; type: functional, Aorta
# Outline: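 Aortic strips were held in carbogen-perfused Tyrode solution at 37 °C under 2 g preload, and isometric contractions were recorded after amplification. Contractions were induced with KCl at 67 mmol/L bath concentration to test for antagonism. Between substances the preparation was washed back to its initial state before KCl was given again.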
# Cavia porcellus [2] = species on record: Cavia porcellus; test: Intrinsic activity is the inhibition of contraction of guinea pig aorta strips value in comparison with nifedipine.; type: functional
# Outline: (§1)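 Tissue sat in carbogen-perfused Tyrode solution at 37 °C under a 2 g preload, with isometric recording. KCl (67 mmol/L bath concentration) was added after each substance to test for antagonism, with washing back to the initial state between substances. EC50 and intrinsic activity were derived as in the paper's earlier section 1c.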
# Cavia porcellus [3] = species on record: Cavia porcellus; test: Effect on KCl-stimulated contraction of aortic strips of guinea pig; type: functional, Aorta; outline: as §1
# Cavia porcellus [4] = species on record: Cavia porcellus; test: Intrinsic activity value in comparison with nifedipine.; type: functional
# Cavia porcellus [5] = species on record: Cavia porcellus; test: Effect on BaCl2-stimulated contraction of ileum of guinea pig; type: functional
# Outline: (§2)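 Each test substance was given as a single dose to the ileum preparation. BaCl2 contraction was elicited after a 10-min exposure. Between substances the tissue was washed until the initial state returned, then BaCl2 contraction was induced again.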
# Cavia porcellus [6] = species on record: Cavia porcellus; test: (§3) Maximum inhibition of BaCl2-stimulated contraction of ileum of guinea pig; type: functional
# Outline: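 Guinea-pig ileum, single-dose technique: each test substance was added and left for 10 min before BaCl2 contractions were induced. Between substances the preparation was washed until the initial state returned, then BaCl2 contraction was induced again.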
# Cavia porcellus [7] = species on record: Cavia porcellus; test: as §3; type: functional; outline: as §2; remark: listed apart in the source
# Cavia porcellus [8] = species on record: Cavia porcellus; test: Intrinsic activity is the inhibition of contraction of guinea pig ileum value in comparison with nifedipine.; type: functional; outline: as §2
EC50 (Cavia porcellus [3]),EC50 (Cavia porcellus [5]),Structure (SMILES),Max effect (Cavia porcellus [1]),IA (Cavia porcellus [2]),Inhibition (Cavia porcellus [1]),IA (Cavia porcellus [4]),Inhibition (Cavia porcellus [6]),Max effect (Cavia porcellus [7]),IA (Cavia porcellus [8])
4e-05 M l-1,–,CO[C@@H](COC(=O)C1=C(C)NC2=C(C(=O)CCC2)[C@H]1c1ccc2c(c1)OCO2)c1ccccc1,42%,0.6,–,–,–,–,–
–,22 µM,COC(=O)C1=C(C)NC2=C(C(=O)CCC2)[C@@H]1c1ccc2c(c1)OCO2 (stereo in doubt; 9b),84%,1.2,–,–,–,89%,0.94
7.1e-06 M l-1,–,CO[C@H](COC(=O)C1=C(C)NC2=C(C(=O)CCC2)[C@@H]1c1ccc2c(c1)OCO2)c1ccccc1,70%,1,–,–,–,–,–

# Continued, compound first:
Structure (SMILES),EC50 (Cavia porcellus [3]),EC50 (Cavia porcellus [5]),Max effect (Cavia porcellus [1]),IA (Cavia porcellus [2]),Inhibition (Cavia porcellus [1]),IA (Cavia porcellus [4]),Inhibition (Cavia porcellus [6]),Max effect (Cavia porcellus [7]),IA (Cavia porcellus [8])
COC(=O)C1=C(C)NC(C)=C(C(=O)OC)C1c1ccccc1[N+](=O)[O-] [NIFEDIPINE],8.9e-09 M l-1,2e-08 M l-1,–,–,70%,1,95%,–,–
CO/C(O)=C1\C(C)=NC2=C(C(=O)CCC2)C1c1ccc2c(c1)OCO2 (racemic),2e-06 M l-1,5e-05 M l-1,73%,1,–,–,–,76%,0.8
COC(=O)C1=C(C)NC2=C(C(=O)CCC2)[C@@H]1c1ccc2c(c1)OCO2 (stereo in doubt; 9a),–,25 µM,38%,0.54,–,–,–,42%,0.44
